Measured values published in ChEMBL document CHEMBL1165899, “Synthesis and antitumor evaluation of novel cyclic arylsulfonylureas: ADME-T and pharmacophore prediction” (2010).

Key:
Format in all cases: functional
M14 = assay: Growth inhibition of human M14 cells at 10 uM after 48 hrs by sulforhodamine B assay relative to control; conditions: M14, 48 h, read-out: GI
TK-10 = assay: Growth inhibition of human TK10 cells at 10 uM after 48 hrs by sulforhodamine B assay relative to control; conditions: TK-10, 48 h, read-out: GI
Method in brief: (§1)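 NCI 60-cell-line single-dose screen at 10 µM. Cells were plated at 5000–40,000 cells/well according to doubling time, in medium with 2 mM L-glutamine, and held 24 h at 37 °C, 5% CO₂, 100% humidity before drug. Time-zero plates were TCA-fixed. Exposure was 48 h, then TCA fixation and sulforhodamine B staining for 10 min, acetic acid washes, 10 mM trizma solubilization and A515. % inhibition = 100 − % activity, where 100% is the DMSO-solvent control.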

CAKI-1 = assay: Growth inhibition of human Caki1 cells at 10 uM after 48 hrs by sulforhodamine B assay relative to control; conditions: CAKI-1, 48 h, read-out: GI
A498 = assay: Growth inhibition of human A498 cells at 10 uM after 48 hrs by sulforhodamine B assay relative to control; conditions: A498, 48 h, read-out: GI
MOLT-4 = assay: Growth inhibition of human MOLT4 cells at 10 uM after 48 hrs by sulforhodamine B assay relative to control; conditions: MOLT-4, 48 h, read-out: GI
K562 = assay: Growth inhibition of human K562 cells at 10 uM after 48 hrs by sulforhodamine B assay relative to control; conditions: K562, 48 h, read-out: GI
HL-60(TB) = assay: Growth inhibition of human HL-60(TB) cells at 10 uM after 48 hrs by sulforhodamine B assay relative to control; conditions: HL-60, 48 h, read-out: GI
Method in brief: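 Part of a 60-cell-line panel screen at a single concentration. Cells were plated at 5000–40,000 cells/well according to doubling time and pre-incubated 24 h at 37 °C, 5% CO₂, with time-zero plates fixed. Drug exposure ran 48 h. Plates were stained with SRB, rinsed with 1% acetic acid, dye dissolved in 10 mM trizma base, read at 515 nm. % inhibition = 100 − % activity versus DMSO-only wells; 100–200% denotes lethality.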

PC-3 = assay: Growth inhibition of human PC3 cells at 10 uM after 48 hrs by sulforhodamine B assay relative to control; conditions: PC-3, 48 h, read-out: GI
OVCAR-4 = assay: Growth inhibition of human OVCAR4 cells at 10 uM after 48 hrs by sulforhodamine B assay relative to control; conditions: OVCAR-4, 48 h, read-out: GI
IGROV-1 = assay: Growth inhibition of human IGROV1 cells at 10 uM after 48 hrs by sulforhodamine B assay relative to control; conditions: IGROV-1, 48 h, read-out: GI
T47D = assay: Growth inhibition of human T47D cells at 10 uM after 48 hrs by sulforhodamine B assay relative to control; conditions: read-out: GI; method in brief: as §1
MDA-MB-435 = assay: Growth inhibition of human MDA-MB-435 cells at 10 uM after 48 hrs by sulforhodamine B assay relative to control; conditions: MDA-MB-435, 48 h, read-out: GI
BT-549 = assay: Growth inhibition of human BT549 cells at 10 uM after 48 hrs by sulforhodamine B assay relative to control; conditions: BT-549, 48 h, read-out: GI
KM12 = assay: Growth inhibition of human KM12 cells at 10 uM after 48 hrs by sulforhodamine B assay relative to control; conditions: KM12, 48 h, read-out: GI
HCT-116 = assay: Growth inhibition of human HCT116 cells at 10 uM after 48 hrs by sulforhodamine B assay relative to control; conditions: HCT-116, 48 h, read-out: GI
HCC 2998 = assay: Growth inhibition of human HCC2998 cells at 10 uM after 48 hrs by sulforhodamine B assay relative to control; conditions: HCC 2998, 48 h, read-out: GI
COLO 205 = assay: Growth inhibition of human COLO205 cells at 10 uM after 48 hrs by sulforhodamine B assay relative to control; conditions: COLO 205, 48 h, read-out: GI
NCI-H460 = assay: Growth inhibition of human NCI-H460 cells at 10 uM after 48 hrs by sulforhodamine B assay relative to control; conditions: NCI-H460, 48 h, read-out: GI
NCI-H226 = assay: Growth inhibition of human NCI-H226 cells at 10 uM after 48 hrs by sulforhodamine B assay relative to control; conditions: NCI-H226, 48 h, read-out: GI
EKVX = assay: Growth inhibition of human EKVX cells at 10 uM after 48 hrs by sulforhodamine B assay relative to control; conditions: read-out: GI
A549 = assay: Growth inhibition of human A549 cells at 10 uM after 48 hrs by sulforhodamine B assay relative to control; conditions: A549, 48 h, read-out: GI
SF-539 = assay: Growth inhibition of human SF539 cells at 10 uM after 48 hrs by sulforhodamine B assay relative to control; conditions: SF-539, 48 h, read-out: GI
UACC-257 = assay: Growth inhibition of human UACC257 cells at 10 uM after 48 hrs by sulforhodamine B assay relative to control; conditions: UACC-257, 48 h, read-out: GI; method in brief: as §1

CN(C)c1ccc(/C=C2\NC(=O)N(S(=O)(=O)c3ccc(Cl)cc3)C2=O)cc1
inhibition of growth at 10 µM (M14): 200% | inhibition of growth at 10 µM (TK-10): -33.4% | inhibition of growth at 10 µM (CAKI-1): -5.71% | inhibition of growth at 10 µM (A498): -8.94% | inhibition of growth at 10 µM (MOLT-4): 11.5% | inhibition of growth at 10 µM (K562): 8.89% | inhibition of growth at 10 µM (HL-60(TB)): 4.85% | inhibition of growth at 10 µM (PC-3): -6.65% | inhibition of growth at 10 µM (OVCAR-4): 7.93% | inhibition of growth at 10 µM (IGROV-1): 97.9% | inhibition of growth at 10 µM (T47D): -9.29% | inhibition of growth at 10 µM (MDA-MB-435): -4.89% | inhibition of growth at 10 µM (BT-549): 4.63% | inhibition of growth at 10 µM (KM12): -11.6% | inhibition of growth at 10 µM (HCT-116): -3.55% | inhibition of growth at 10 µM (HCC 2998): -54% | inhibition of growth at 10 µM (COLO 205): -14.7% | inhibition of growth at 10 µM (NCI-H460): -15.8% | inhibition of growth at 10 µM (NCI-H226): -9.94% | inhibition of growth at 10 µM (EKVX): 14.7% | inhibition of growth at 10 µM (A549): -8.84% | inhibition of growth at 10 µM (SF-539): -0.9% | inhibition of growth at 10 µM (UACC-257): -1.01%
